This passage reports IC50 and Activity results from ChEMBL document CHEMBL2424619, “Small-molecule ligands of methyl-lysine binding proteins: optimization of selectivity for L3MBTL3” (J Med Chem, 2013).

pIC50: −log10 of the molar value. Calls of active or inactive are those of the source. No cut-off for these calls is given here.

Data set [1] has as its target T1, Chromobox protein homolog 7 (Homo sapiens, UniProt O95931).
T1 sequence (O95931 whole entry): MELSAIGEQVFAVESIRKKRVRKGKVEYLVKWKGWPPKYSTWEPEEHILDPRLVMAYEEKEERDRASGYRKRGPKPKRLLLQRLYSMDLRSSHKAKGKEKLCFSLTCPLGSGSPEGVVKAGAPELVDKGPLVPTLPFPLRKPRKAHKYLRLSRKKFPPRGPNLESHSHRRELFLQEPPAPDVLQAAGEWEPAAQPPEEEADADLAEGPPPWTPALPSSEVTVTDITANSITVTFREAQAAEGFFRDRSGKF
In words: Inhibition of CBX7 (unknown origin) after 30 mins by AlphaScreen assay. The essentials: (§1)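 AlphaScreen competition with histone peptide. Compounds in 3-fold, 10-point dilutions, top 10 or 30 μM; buffer 20 mM Tris pH 8.0, 25 mM NaCl, 2 mM DTT, 0.05% Tween-20. Protein-peptide mix 30 min RT, then streptavidin donor plus nickel-chelate acceptor beads (GST acceptor beads for GST-tagged PHF23, JARID1A) 30 min RT dark. Protein-free His6-biotin peptide counterscreen.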

Data set [2] concerns the target T2, E3 ubiquitin-protein ligase UHRF1 (Homo sapiens, UniProt Q96T88).
T2 sequence (Q96T88 whole entry): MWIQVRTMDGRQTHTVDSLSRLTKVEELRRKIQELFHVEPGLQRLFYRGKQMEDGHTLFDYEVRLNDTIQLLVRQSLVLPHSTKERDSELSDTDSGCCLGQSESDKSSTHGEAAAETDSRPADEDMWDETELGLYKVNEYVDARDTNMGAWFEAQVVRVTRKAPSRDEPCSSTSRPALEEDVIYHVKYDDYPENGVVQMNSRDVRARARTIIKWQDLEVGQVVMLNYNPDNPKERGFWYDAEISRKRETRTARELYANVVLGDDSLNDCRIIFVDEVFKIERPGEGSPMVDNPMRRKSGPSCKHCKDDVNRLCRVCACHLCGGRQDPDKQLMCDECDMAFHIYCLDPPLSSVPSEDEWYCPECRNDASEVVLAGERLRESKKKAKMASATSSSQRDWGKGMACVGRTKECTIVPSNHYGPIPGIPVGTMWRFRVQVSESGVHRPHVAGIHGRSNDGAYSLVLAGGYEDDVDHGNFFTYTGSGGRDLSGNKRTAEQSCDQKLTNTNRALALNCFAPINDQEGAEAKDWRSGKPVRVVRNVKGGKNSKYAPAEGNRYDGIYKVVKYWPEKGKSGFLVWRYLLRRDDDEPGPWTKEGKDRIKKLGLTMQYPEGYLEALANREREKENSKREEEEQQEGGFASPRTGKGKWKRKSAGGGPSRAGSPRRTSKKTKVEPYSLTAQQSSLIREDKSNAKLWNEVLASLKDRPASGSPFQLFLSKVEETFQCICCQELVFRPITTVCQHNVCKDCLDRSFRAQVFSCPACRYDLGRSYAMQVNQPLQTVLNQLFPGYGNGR
In words: Inhibition of UHRF1 (unknown origin) after 30 mins by AlphaScreen assay. In outline: (§2)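 AlphaScreen competition with histone peptide. Compounds in 3-fold, 10-point dilutions, top 10 or 30 μM; buffer 20 mM Tris pH 8.0, 25 mM NaCl, 2 mM DTT, 0.05% Tween-20. Protein-peptide mix 30 min RT, then streptavidin donor plus nickel-chelate acceptor beads (GST acceptor beads for GST-tagged PHF23, JARID1A) 30 min RT dark. […] Protein-free His6-biotin peptide counterscreen.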
(In Alpha technology, singlet oxygen from a donor bead excites a nearby acceptor bead.)

A further data set addresses PHD finger protein 23 (Homo sapiens, UniProt Q9BUL5). In words: Inhibition of PHF23 (unknown origin) after 30 mins by AlphaScreen assay. The essentials:
as §1

A further data set has as its target TP53-binding protein 1 (Homo sapiens, UniProt Q12888). In words: Inhibition of 53BP1 (unknown origin) after 30 mins by AlphaScreen assay. The essentials: as §2
For data set [3], the target named is T3, Lethal(3)malignant brain tumor-like protein 3 (Homo sapiens) (UniProt Q96JM7).
T3 sequence (whole entry): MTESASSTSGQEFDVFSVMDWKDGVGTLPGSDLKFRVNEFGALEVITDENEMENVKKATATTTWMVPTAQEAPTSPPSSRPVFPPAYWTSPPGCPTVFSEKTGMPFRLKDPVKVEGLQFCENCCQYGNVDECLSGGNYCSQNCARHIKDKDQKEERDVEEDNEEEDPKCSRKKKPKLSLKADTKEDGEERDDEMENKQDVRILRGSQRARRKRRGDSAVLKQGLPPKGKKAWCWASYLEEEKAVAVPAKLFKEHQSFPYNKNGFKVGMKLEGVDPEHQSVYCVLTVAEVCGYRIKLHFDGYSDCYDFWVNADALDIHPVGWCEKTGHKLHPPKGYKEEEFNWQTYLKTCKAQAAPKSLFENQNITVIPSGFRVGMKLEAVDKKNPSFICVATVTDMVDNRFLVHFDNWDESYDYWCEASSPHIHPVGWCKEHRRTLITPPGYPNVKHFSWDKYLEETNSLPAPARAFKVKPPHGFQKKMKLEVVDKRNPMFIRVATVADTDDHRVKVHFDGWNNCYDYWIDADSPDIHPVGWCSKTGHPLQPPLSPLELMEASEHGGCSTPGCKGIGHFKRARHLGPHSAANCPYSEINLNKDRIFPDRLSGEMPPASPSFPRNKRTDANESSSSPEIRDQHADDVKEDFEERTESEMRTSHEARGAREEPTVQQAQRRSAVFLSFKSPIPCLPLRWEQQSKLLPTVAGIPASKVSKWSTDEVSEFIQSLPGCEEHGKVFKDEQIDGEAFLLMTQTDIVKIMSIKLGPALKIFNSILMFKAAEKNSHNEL
In words: Binding affinity to L3MBTL3 in human G401 cells by Western blot based pulldown assay. It counts as cell-based. The conditions noted are these: G-401. In outline:
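G-401 lysate made in Tris pH 8.0, 500 mM NaCl, EDTA, 1% Triton, diluted to 150 mM NaCl. […] Streptavidin beads saturated with biotinylated probe (biotin as control), rotated with lysate overnight at 4 °C, washed, eluted; SDS-PAGE and immunoblot for endogenous L3MBTL3.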
On the technique in general: In western blotting, separated proteins are transferred to a membrane and probed.

Data set [4] concerns the target MBT domain-containing protein 1 (Homo sapiens, UniProt Q05BQ5). In words: Inhibition of MBTD1 (unknown origin) after 30 mins by AlphaScreen assay. The essentials: as §1
For data set [5], the target named is T3, Lethal(3)malignant brain tumor-like protein 3 (Homo sapiens). In words: Displacement of mero76-UNC1215 from GFP-L3MBTL3 (unknown origin) expressed in HEK293 cells at 1 equivalent dose after 3 hrs by immunofluorescence assay. It is filed as cell-based. The essentials: (§3)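 HEK293 cells seeded on coverslips, transfected 24 h later with GFP-L3MBTL3 (N-terminal GFP fusion of full-length protein), then after 16 h loaded with mero76 conjugate (5 μM) for 3 h. Competitor then added at 5 μM or 25 μM (1 or 5 equivalents relative to probe) for a further 3 h. Hoechst-stained; spinning-disk confocal imaging scored loss of probe foci.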

The subject of the next data set is HEK-293T. In words: Cytotoxicity against HEK293T/17 cells assessed as cell viability up to 100 uM after 24 hrs by CellTiter-Glo luminescence assay. The conditions noted are these: human. It counts as cell-based. In outline: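 Cell viability by CellTiter-Glo luminescence, compound tested up to 100 μM.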
Data set [6] addresses T3, Lethal(3)malignant brain tumor-like protein 3 (Homo sapiens). In words: Displacement of mero76-UNC1215 from GFP-L3MBTL3 (unknown origin) expressed in HEK293 cells at 5 uM after 3 hrs by immunofluorescence assay. It counts as cell-based. The essentials: as §3

The term pIC50 denotes the negative decadic logarithm of the IC50, by convention in mol/L. Read a high pIC50 as a small IC50.

TP53-binding protein 1, sequence (Q12888 whole entry): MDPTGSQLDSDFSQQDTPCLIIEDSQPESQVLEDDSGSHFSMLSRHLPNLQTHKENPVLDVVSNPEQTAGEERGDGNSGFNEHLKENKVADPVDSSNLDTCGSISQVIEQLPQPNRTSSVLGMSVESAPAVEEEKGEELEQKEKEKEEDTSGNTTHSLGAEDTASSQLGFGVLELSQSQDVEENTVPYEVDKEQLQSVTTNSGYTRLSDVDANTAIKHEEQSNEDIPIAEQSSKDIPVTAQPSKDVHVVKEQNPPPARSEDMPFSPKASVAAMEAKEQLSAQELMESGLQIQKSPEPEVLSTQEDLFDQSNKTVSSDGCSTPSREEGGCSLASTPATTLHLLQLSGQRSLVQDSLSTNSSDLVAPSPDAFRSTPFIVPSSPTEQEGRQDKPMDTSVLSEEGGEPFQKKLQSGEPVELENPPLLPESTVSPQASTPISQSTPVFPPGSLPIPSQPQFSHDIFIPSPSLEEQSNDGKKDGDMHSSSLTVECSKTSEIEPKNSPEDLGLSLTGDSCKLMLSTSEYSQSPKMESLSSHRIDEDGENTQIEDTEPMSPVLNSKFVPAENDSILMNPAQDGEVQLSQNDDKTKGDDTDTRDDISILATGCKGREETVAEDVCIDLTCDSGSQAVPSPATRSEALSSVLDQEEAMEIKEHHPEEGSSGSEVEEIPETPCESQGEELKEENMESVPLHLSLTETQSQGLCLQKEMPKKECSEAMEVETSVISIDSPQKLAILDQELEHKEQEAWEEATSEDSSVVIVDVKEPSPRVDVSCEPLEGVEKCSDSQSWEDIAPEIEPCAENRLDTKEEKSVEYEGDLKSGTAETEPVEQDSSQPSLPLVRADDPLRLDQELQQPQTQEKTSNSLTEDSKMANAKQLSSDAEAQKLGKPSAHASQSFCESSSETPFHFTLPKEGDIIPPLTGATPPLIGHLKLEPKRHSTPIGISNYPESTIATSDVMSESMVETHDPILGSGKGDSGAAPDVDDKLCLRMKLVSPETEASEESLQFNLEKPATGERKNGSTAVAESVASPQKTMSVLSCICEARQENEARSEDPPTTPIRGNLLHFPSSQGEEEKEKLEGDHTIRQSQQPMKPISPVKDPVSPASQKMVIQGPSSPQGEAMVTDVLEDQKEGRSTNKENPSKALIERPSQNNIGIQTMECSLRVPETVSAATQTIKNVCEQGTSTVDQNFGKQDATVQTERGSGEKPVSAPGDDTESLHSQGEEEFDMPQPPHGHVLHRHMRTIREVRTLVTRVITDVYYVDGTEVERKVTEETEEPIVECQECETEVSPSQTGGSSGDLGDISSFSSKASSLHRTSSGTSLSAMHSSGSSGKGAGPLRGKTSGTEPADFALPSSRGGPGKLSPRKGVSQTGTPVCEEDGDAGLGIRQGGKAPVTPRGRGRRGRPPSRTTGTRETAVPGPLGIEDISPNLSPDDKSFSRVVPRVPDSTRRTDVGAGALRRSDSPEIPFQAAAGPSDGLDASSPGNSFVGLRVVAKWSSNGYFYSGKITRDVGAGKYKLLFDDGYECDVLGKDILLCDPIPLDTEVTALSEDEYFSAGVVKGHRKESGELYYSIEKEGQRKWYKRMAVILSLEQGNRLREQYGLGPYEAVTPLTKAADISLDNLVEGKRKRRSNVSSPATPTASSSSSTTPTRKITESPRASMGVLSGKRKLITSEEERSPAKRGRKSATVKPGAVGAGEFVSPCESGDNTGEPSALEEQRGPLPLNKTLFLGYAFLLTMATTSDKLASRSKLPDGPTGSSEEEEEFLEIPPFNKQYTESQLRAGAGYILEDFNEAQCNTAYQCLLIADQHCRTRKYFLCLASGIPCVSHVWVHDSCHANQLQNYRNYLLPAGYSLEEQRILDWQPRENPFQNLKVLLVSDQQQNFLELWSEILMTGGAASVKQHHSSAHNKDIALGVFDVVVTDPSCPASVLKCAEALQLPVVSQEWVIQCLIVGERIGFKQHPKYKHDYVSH
MBT domain-containing protein 1, sequence (Q05BQ5 whole entry, the tested form may be a part): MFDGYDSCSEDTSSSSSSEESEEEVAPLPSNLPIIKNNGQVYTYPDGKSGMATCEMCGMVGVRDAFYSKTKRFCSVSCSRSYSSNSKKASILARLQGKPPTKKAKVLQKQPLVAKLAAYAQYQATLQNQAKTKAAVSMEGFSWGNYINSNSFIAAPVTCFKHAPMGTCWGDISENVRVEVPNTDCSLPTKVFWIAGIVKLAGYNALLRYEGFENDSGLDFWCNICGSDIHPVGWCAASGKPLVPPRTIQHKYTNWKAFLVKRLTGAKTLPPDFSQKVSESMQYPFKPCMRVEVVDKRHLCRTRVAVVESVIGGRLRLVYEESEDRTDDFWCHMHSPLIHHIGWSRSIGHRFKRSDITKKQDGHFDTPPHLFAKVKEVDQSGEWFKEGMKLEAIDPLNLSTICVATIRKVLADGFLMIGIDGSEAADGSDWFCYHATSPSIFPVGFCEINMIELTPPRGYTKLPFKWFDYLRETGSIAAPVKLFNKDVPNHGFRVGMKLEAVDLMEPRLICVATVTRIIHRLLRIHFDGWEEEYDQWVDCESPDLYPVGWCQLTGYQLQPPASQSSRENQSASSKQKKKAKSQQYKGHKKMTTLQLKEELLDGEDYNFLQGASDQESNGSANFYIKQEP
PHD finger protein 23, sequence (Q9BUL5 whole entry): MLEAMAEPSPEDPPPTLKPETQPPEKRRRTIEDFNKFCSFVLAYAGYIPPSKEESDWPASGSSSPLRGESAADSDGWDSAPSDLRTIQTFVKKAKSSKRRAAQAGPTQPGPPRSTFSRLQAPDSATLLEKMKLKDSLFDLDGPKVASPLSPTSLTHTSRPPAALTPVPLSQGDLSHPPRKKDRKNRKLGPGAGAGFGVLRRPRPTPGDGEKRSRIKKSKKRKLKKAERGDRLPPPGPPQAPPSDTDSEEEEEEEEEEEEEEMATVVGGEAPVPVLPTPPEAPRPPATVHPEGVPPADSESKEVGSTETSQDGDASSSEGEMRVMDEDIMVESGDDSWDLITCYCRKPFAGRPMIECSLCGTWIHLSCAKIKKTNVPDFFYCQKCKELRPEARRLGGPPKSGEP

Turning to `O=C(c1ccc(C(=O)N2CCC(N3CCCCC3)CC2)cc1)N1CCC(N2CCCCC2)CC1`, the pIC50 is below 5.00 in data set [1]; below 5.00 in [2]; below 5.00 on PHD finger protein 23; below 5.00 on TP53-binding protein 1; 5.31 in data set [4]. Further, in data set [3], the outcome was inactive.

With `CCN1Cc2ccc(NC(=O)c3ccc(C(=O)N4CCC(C5CCCN5)CC4)cc3)cc2C1` (stereo not given), the pIC50 (in data set [1]; in data set [2]; on PHD finger protein 23; at TP53-binding protein 1; in data set [4]) was below 5.00 each time. In addition, the result in data set [5] and in data set [6] was Active. Further, the Activity entry in the data set with HEK-293T is recorded as “Non-toxic”.

Take `O=C(c1ccc(C(=O)N2CCC(N3CCCC3)CC2)c(Nc2ccccc2)c1)N1CCC(N2CCCC2)CC1`: the pIC50 in data set [1] is below 5.00; in [2] it was below 5.00; against PHD finger protein 23, below 5.00; on TP53-binding protein 1 it was below 5.00; in data set [4] it was 5.05. In addition, the result in data set [5] and in data set [3] was Active. Moreover, the Activity result in the data set on HEK-293T was “Non-toxic”.

Turning to `CCN1Cc2ccc(NC(=O)c3ccc(C(=O)N4CCC(C5CCCN5)CC4)c(Nc4ccccc4)c3)cc2C1` (stereo not given), the negative logarithm of the IC50 (pIC50) is below 5.00 in [1]; below 5.00 in [2]; below 5.00 against PHD finger protein 23; below 5.00 on TP53-binding protein 1; 5.29 in [4]. In addition, the outcome in data set [5], in data set [6] and in data set [3] was Active.
